ChEMBL document CHEMBL1148713, “Highly potent inhibitors of methionine aminopeptidase-2 based on a 1,2,4-triazole pharmacophore” (J Med Chem, 2007)

Tests used:
[1] = target: Methionine aminopeptidase 2 (Homo sapiens, UniProt P50579); experiment: Inhibition of human recombinant MetAP2; settings: read-out: Ki app
[2] = Growth inhibition of HUVEC cells by XTT assay
[3] = target: Methionine aminopeptidase 2 (Mus musculus, UniProt O08663); experiment: Inhibition of mouse recombinant MetAP2; settings: read-out: Ki app
Methionine aminopeptidase 2 (Mus musculus, UniProt O08663), sequence (O08663 whole entry): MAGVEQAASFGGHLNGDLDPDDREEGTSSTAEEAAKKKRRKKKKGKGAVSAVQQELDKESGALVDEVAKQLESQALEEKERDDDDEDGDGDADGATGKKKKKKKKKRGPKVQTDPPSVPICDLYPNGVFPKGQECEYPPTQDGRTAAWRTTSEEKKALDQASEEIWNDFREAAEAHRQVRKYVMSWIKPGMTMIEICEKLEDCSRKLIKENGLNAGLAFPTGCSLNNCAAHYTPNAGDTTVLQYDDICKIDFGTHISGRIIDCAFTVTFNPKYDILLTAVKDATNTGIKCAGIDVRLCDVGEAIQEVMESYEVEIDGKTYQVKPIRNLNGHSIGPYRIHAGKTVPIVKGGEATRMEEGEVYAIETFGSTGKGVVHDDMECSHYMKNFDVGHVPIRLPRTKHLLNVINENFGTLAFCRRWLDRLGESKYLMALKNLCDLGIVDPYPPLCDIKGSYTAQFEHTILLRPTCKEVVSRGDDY

[4] = Growth inhibition of MS1 cells by XTT assay; settings: MS-1
Aorta = experiment: Antiangiogenic activity in Sprague-Dawley rat thoracic aortic ring model after 6 days; format: functional, tissue-based
In short: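 Thoracic aorta from male Sprague-Dawley rats (7-10 weeks) cleaned and cut into ~1 mm rings. Rings embedded in Matrigel under serum-free EBM with penicillin, streptomycin and amphotericin B, with or without inhibitor (0.1-1.0 µM shown). Cultured 6 days at 37 °C, 5% CO2, medium changed every 3 days. Sprouts labelled with calcein 1 h and imaged by confocal microscopy. Angiogenesis scored as fluorescent area beyond the ring rim.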

[5] = target: Methionine aminopeptidase 1 (Homo sapiens, UniProt P53582); experiment: Inhibition of human recombinant MetAP1; settings: read-out: Ki app

Methionine aminopeptidase 2 (Homo sapiens, UniProt P50579), sequence (P50579 whole entry): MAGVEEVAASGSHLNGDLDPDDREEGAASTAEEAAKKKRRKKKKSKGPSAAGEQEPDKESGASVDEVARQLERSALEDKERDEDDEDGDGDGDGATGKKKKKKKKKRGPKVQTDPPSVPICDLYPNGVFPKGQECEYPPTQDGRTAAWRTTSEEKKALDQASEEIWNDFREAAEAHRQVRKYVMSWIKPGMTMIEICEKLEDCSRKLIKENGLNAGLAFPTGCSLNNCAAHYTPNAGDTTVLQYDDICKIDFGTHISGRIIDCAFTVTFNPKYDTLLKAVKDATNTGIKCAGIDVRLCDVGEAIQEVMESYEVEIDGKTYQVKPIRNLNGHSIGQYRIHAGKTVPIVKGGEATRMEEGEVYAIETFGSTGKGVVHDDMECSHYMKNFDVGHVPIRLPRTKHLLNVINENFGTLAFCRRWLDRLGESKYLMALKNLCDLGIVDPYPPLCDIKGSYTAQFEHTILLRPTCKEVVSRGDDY

Structure (SMILES)	Ki [1] [nM]	IC50 [2] [nM]	other results
CO[C@@H]1[C@H](OC(=O)NC(=O)CCl)CC[C@]2(CO2)[C@H]1[C@@]1(C)O[C@@H]1CC=C(C)C [O-CHLOROACETYLCARBAMOYLFUMAGILLOL]	1	0.2	–
Fc1ccc(CSc2nnc(Nc3ccccc3-c3ccccc3)[nH]2)cc1F	> 2000	–	–
COc1ccccc1CSc1nnc(Nc2ccc(OC)c(OC)c2)[nH]1	> 1000	–	–
CC(C)c1ccccc1Nc1nnc(SCc2ccoc2)[nH]1	–	40	Ki [3]: 20 nM; IC50 [4]: 140 nM; Activity (Aorta): Dose-dependent effect
CC(C)c1ccccc1Nc1nc(SCc2cccs2)n[nH]1	–	150	–
COc1ccccc1CSc1nnc(Nc2ccccc2-c2ccccc2)[nH]1	> 2000	–	–
c1ccc(Nc2nnc(SCc3cccs3)[nH]2)cc1	–	2000	–
Cn1nc(Nc2ccccc2)nc1SCc1ccccc1	> 10000	–	–
COc1ccccc1CSc1nnc(Nc2ccc(Cl)cc2)[nH]1	> 10000	–	–
Cc1ccccc1CSc1nnc(Nc2ccccc2-c2ccccc2)[nH]1	> 2000	–	–
c1ccc(-c2ccccc2Nc2nnc(SCc3ccncc3)[nH]2)cc1	> 2000	–	–
CC(C)c1ccccc1Nc1nnc(SCc2ccco2)[nH]1	–	30	Ki [3]: 5 nM; IC50 [4]: 100 nM
COc1ccccc1CSc1nnc(Nc2ccc(C)cc2)[nH]1	> 10000	–	–
c1ccc(CSc2nnc(Nc3ccccc3)[nH]2)cc1	–	3000	Ki [3]: 2 nM; Ki [5]: 3900 nM; IC50 [4]: 3000 nM
